Measurements reported in ChEMBL document CHEMBL3259728, “Design, synthesis and biological evaluation of some novel substituted quinazolines as antitumor agents” (2014).

Assays:
Assay type in all cases: functional
[1] = system: SK-MEL-28; experiment: Growth inhibition of human SK-MEL-28 cells at 10 uM after 48 hrs by SRB assay; details: SK-MEL-28, 48 h, read-out: GI
Summary of the method: (§1)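 NCI-60 primary one-dose screen run at the US NCI, with human tumour lines from nine cancer types. Compound added once at 10^-5 M, followed by 48 h incubation. End point was sulforhodamine B protein staining read spectrophotometrically. Result given as percent growth of treated cells against untreated controls, reported as % growth inhibition.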

[2] = system: HT-29; experiment: Growth inhibition of human HT-29 cells at 10 uM after 48 hrs by SRB assay; details: HT-29, 48 h, read-out: GI; summary of the method: as §1
[3] = Growth inhibition of human RXF393 cells at 10 uM after 48 hrs by SRB assay; details: RXF 393, 48 h, read-out: GI; summary of the method: as §1
[4] = Growth inhibition of human EKVX cells at 10 uM after 48 hrs by SRB assay; details: read-out: GI; summary of the method: as §1
[5] = system: SN12C; experiment: Growth inhibition of human SN12C cells at 10 uM after 48 hrs by SRB assay; details: read-out: GI; summary of the method: as §1
[6] = system: HOP-62; experiment: Growth inhibition of human HOP62 cells at 10 uM after 48 hrs by SRB assay; details: HOP-62, 48 h, read-out: GI; summary of the method: as §1
[7] = system: RPMI-8226; experiment: Growth inhibition of human RPMI8226 cells at 10 uM after 48 hrs by SRB assay; details: RPMI-8226, 48 h, read-out: GI; summary of the method: as §1
[8] = Growth inhibition of human UACC257 cells at 10 uM after 48 hrs by SRB assay; details: UACC-257, 48 h, read-out: GI; summary of the method: as §1
[9] = Growth inhibition of human NCI-ADR-RES cells at 10 uM after 48 hrs by SRB assay; details: read-out: GI; summary of the method: as §1
[10] = system: MDA-MB-435; experiment: Growth inhibition of human MDA-MB-435 cells at 10 uM after 48 hrs by SRB assay; details: MDA-MB-435, 48 h, read-out: GI; summary of the method: as §1
[11] = system: CCRF-CEM; experiment: Growth inhibition of human CCRF-CEM cells at 10 uM after 48 hrs by SRB assay; details: read-out: GI
Summary of the method: (§2)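 NCI primary one-dose screen. A single concentration of 10^-5 M was added to the cell culture, followed by 48 h incubation and an SRB protein-dye endpoint read spectrophotometrically. Results are growth percentage relative to untreated control cells, reported as % growth inhibition.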

[12] = system: SW-620; experiment: Growth inhibition of human SW620 cells at 10 uM after 48 hrs by SRB assay; details: SW-620, 48 h, read-out: GI; summary of the method: as §1
[13] = Growth inhibition of human UO31 cells at 10 uM after 48 hrs by SRB assay; details: UO-31, 48 h, read-out: GI; summary of the method: as §1
[14] = system: M14; experiment: Growth inhibition of human M14 cells at 10 uM after 48 hrs by SRB assay; details: M14, 48 h, read-out: GI; summary of the method: as §1
[15] = Growth inhibition of human UACC62 cells at 10 uM after 48 hrs by SRB assay; details: UACC-62, 48 h, read-out: GI; summary of the method: as §1
[16] = system: MDA-MB-468; experiment: Growth inhibition of human MDA-MB-468 cells assessed as cell growth at 10 uM after 48 hrs by SRB assay; details: MDA-MB-468, 48 h, read-out: GI; summary of the method: as §1
[17] = system: A549; experiment: Growth inhibition of human A549 cells at 10 uM after 48 hrs by SRB assay; details: A549, 48 h, read-out: GI; summary of the method: as §2
[18] = system: IGROV-1; experiment: Growth inhibition of human IGROV1 cells at 10 uM after 48 hrs by SRB assay; details: IGROV-1, 48 h, read-out: GI; summary of the method: as §1
[19] = system: COLO 205; experiment: Growth inhibition of human COLO205 cells at 10 uM after 48 hrs by SRB assay; details: COLO 205, 48 h, read-out: GI; summary of the method: as §2
[20] = system: SK-MEL-5; experiment: Growth inhibition of human SK-MEL-5 cells at 10 uM after 48 hrs by SRB assay; details: SK-MEL-5, 48 h, read-out: GI; summary of the method: as §1
[21] = system: U-251; experiment: Growth inhibition of human U251 cells at 10 uM after 48 hrs by SRB assay; details: U-251, 48 h, read-out: GI; summary of the method: as §1
[22] = system: Malme-3M; experiment: Growth inhibition of human MALME-3M cells at 10 uM after 48 hrs by SRB assay; details: read-out: GI; summary of the method: as §1
[23] = system: NCI-H226; experiment: Growth inhibition of human NCI-H226 cells at 10 uM after 48 hrs by SRB assay; details: NCI-H226, 48 h, read-out: GI; summary of the method: as §1
[24] = Growth inhibition of human OVCAR5 cells at 10 uM after 48 hrs by SRB assay; details: OVCAR-5, 48 h, read-out: GI; summary of the method: as §1
[25] = system: SK-OV-3; experiment: Growth inhibition of human SKOV3 cells at 10 uM after 48 hrs by SRB assay; details: SK-OV-3, 48 h, read-out: GI; summary of the method: as §1
[26] = system: DU-145; experiment: Growth inhibition of human DU145 cells at 10 uM after 48 hrs by SRB assay; details: DU-145, 48 h, read-out: GI; summary of the method: as §1
[27] = system: KM12; experiment: Growth inhibition of human KM12 cells at 10 uM after 48 hrs by SRB assay; details: KM12, 48 h, read-out: GI; summary of the method: as §1
[28] = Growth inhibition of human OVCAR3 cells at 10 uM after 48 hrs by SRB assay; details: OVCAR-3, 48 h, read-out: GI; summary of the method: as §1
[29] = Growth inhibition of human SF539 cells at 10 uM after 48 hrs by SRB assay; details: SF-539, 48 h, read-out: GI; summary of the method: as §1
[30] = system: TK-10; experiment: Growth inhibition of human TK10 cells at 10 uM after 48 hrs by SRB assay; details: TK-10, 48 h, read-out: GI; summary of the method: as §1
[31] = Growth inhibition of human HOP92 cells at 10 uM after 48 hrs by SRB assay; details: HOP-92, 48 h, read-out: GI; summary of the method: as §1
[32] = system: HCT-116; experiment: Growth inhibition of human HCT116 cells at 10 uM after 48 hrs by SRB assay; details: HCT-116, 48 h, read-out: GI; summary of the method: as §1
[33] = Growth inhibition of human BT549 cells at 10 uM after 48 hrs by SRB assay; details: BT-549, 48 h, read-out: GI; summary of the method: as §2
[34] = system: NCI-H522; experiment: Growth inhibition of human NCI-H522 cells at 10 uM after 48 hrs by SRB assay; details: NCI-H522, 48 h, read-out: GI; summary of the method: as §1
[35] = Growth inhibition of human Hs578T cells at 10 uM after 48 hrs by SRB assay; details: Hs-578T, read-out: GI; summary of the method: as §1
[36] = system: SNB-19; experiment: Growth inhibition of human SNB19 cells at 10 uM after 48 hrs by SRB assay; details: SNB-19, 48 h, read-out: GI; summary of the method: as §1
[37] = system: SNB-75; experiment: Growth inhibition of human SNB75 cells at 10 uM after 48 hrs by SRB assay; details: SNB-75, 48 h, read-out: GI; summary of the method: as §1
[38] = Growth inhibition of human HCC2998 cells at 10 uM after 48 hrs by SRB assay; details: HCC 2998, 48 h, read-out: GI; summary of the method: as §1

Compound | inhibition of growth at 10 µM [1] [%] | inhibition of growth at 10 µM [2] [%] | inhibition of growth at 10 µM [3] [%] | inhibition of growth at 10 µM [4] [%] | inhibition of growth at 10 µM [5] [%] | inhibition of growth at 10 µM [6] [%] | inhibition of growth at 10 µM [7] [%] | inhibition of growth at 10 µM [8] [%] | inhibition of growth at 10 µM [9] [%] | inhibition of growth at 10 µM [10] [%] | inhibition of growth at 10 µM [11] [%] | inhibition of growth at 10 µM [12] [%] | inhibition of growth at 10 µM [13] [%] | inhibition of growth at 10 µM [14] [%] | inhibition of growth at 10 µM [15] [%] | inhibition of growth at 10 µM [16] [%] | inhibition of growth at 10 µM [17] [%] | inhibition of growth at 10 µM [18] [%] | inhibition of growth at 10 µM [19] [%] | inhibition of growth at 10 µM [20] [%] | further results
Cc1ccc(C(=O)Nc2ccc(Cl)cc2C(=O)NCc2ccccc2)cc1 | 17 | 77 | 13 | 20 | < 10 | 12 | 23 | 15 | 28 | 98 | 27 | 42 | 24 | 26 | 30 | 17 | 15 | 16 | < 10 | 22 | inhibition of growth at 10 µM [21]: 19%; inhibition of growth at 10 µM [22]: 12%; inhibition of growth at 10 µM [23]: < 10%; inhibition of growth at 10 µM [24]: < 10%; inhibition of growth at 10 µM [25]: < 10%; inhibition of growth at 10 µM [26]: < 10%; inhibition of growth at 10 µM [27]: 40%; inhibition of growth at 10 µM [28]: < 10%; inhibition of growth at 10 µM [29]: 16%; inhibition of growth at 10 µM [30]: < 10%; inhibition of growth at 10 µM [31]: < 10%; inhibition of growth at 10 µM [32]: 11%; inhibition of growth at 10 µM [33]: < 10%; inhibition of growth at 10 µM [34]: 47%; inhibition of growth at 10 µM [35]: 21%; inhibition of growth at 10 µM [36]: < 10%; inhibition of growth at 10 µM [37]: 33%; inhibition of growth at 10 µM [38]: 14%
Cc1ccc(C(=O)Nc2ccc(Cl)cc2C(=O)Nc2ccccn2)cc1 | < 10 | 14 | < 10 | 12 | < 10 | < 10 | 15 | < 10 | < 10 | 19 | 29 | < 10 | 13 | < 10 | 16 | 11 | 13 | 14 | < 10 | 39 | inhibition of growth at 10 µM [21]: < 10%; inhibition of growth at 10 µM [22]: < 10%; inhibition of growth at 10 µM [23]: < 10%; inhibition of growth at 10 µM [24]: < 10%; inhibition of growth at 10 µM [25]: < 10%; inhibition of growth at 10 µM [26]: 11%; inhibition of growth at 10 µM [27]: 11%; inhibition of growth at 10 µM [28]: 12%; inhibition of growth at 10 µM [29]: 22%; inhibition of growth at 10 µM [30]: < 10%; inhibition of growth at 10 µM [31]: < 10%; inhibition of growth at 10 µM [32]: < 10%; inhibition of growth at 10 µM [33]: < 10%; inhibition of growth at 10 µM [34]: 22%; inhibition of growth at 10 µM [35]: < 10%; inhibition of growth at 10 µM [36]: < 10%; inhibition of growth at 10 µM [37]: 24%; inhibition of growth at 10 µM [38]: < 10%
Cc1ccc(-c2nc3ccc(Cl)cc3c(=O)n2NC(=O)CN)cc1 | < 10 | 12 | < 10 | 22 | < 10 | 15 | < 10 | < 10 | < 10 | < 10 | 14 | < 10 | 11 | 11 | < 10 | < 10 | < 10 | < 10 | < 10 | < 10 | inhibition of growth at 10 µM [21]: < 10%; inhibition of growth at 10 µM [22]: < 10%; inhibition of growth at 10 µM [23]: 11%; inhibition of growth at 10 µM [24]: 11%; inhibition of growth at 10 µM [25]: < 10%; inhibition of growth at 10 µM [26]: < 10%; inhibition of growth at 10 µM [27]: < 10%; inhibition of growth at 10 µM [28]: < 10%; inhibition of growth at 10 µM [29]: 15%; inhibition of growth at 10 µM [30]: < 10%; inhibition of growth at 10 µM [31]: < 10%; inhibition of growth at 10 µM [32]: 11%; inhibition of growth at 10 µM [33]: < 10%; inhibition of growth at 10 µM [34]: < 10%; inhibition of growth at 10 µM [35]: < 10%; inhibition of growth at 10 µM [36]: < 10%; inhibition of growth at 10 µM [37]: 15%; inhibition of growth at 10 µM [38]: < 10%
